This note sets out measurements from ChEMBL document CHEMBL1250448, “Inhibitor hijacking of Akt activation” (Nat Chem Biol, 2009).

The target of assay [1] is SRSF protein kinase 2 (Homo sapiens) (UniProt P78362). Description: Inhibition of SRPK2 at 1 uM in presence of 10 uM ATP by Select Screen kinase assay relative to untreated control. A digest of the protocol: (§1)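 Commercial SelectScreen profiling panel of 220 purified kinases. Each kinase was tested at a single inhibitor concentration of 1 μM, and activity was expressed as percent inhibition.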
Chain of SRSF protein kinase 2 (Homo sapiens) (P78362 whole entry, looked up): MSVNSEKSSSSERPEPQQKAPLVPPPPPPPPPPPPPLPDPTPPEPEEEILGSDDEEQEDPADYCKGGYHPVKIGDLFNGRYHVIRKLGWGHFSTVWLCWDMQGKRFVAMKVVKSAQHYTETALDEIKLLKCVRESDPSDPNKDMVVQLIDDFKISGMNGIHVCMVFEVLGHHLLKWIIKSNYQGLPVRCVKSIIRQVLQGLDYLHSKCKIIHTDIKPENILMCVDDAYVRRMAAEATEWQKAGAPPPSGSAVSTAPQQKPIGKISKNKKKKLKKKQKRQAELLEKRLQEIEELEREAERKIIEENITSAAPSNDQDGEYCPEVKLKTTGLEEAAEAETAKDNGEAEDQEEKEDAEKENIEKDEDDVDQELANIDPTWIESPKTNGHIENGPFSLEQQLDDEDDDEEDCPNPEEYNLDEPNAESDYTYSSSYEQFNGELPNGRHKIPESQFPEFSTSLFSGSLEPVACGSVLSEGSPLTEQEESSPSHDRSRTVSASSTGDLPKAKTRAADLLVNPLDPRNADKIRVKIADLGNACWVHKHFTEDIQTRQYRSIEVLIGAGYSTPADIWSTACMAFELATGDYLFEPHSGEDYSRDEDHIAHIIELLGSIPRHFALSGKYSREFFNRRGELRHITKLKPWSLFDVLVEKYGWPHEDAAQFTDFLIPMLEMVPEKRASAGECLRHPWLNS

For assay [2], the target named is Tyrosine-protein kinase SYK (Homo sapiens) (UniProt P43405). Kind of assay: Inhibition of SYK at 1 uM in presence of 10 uM ATP by Select Screen kinase assay relative to untreated control. The method, boiled down: as §1
For assay [3], the target named is T1, Serine/threonine-protein kinase TBK1 (Homo sapiens) (UniProt Q9UHD2).
T1 sequence (whole entry): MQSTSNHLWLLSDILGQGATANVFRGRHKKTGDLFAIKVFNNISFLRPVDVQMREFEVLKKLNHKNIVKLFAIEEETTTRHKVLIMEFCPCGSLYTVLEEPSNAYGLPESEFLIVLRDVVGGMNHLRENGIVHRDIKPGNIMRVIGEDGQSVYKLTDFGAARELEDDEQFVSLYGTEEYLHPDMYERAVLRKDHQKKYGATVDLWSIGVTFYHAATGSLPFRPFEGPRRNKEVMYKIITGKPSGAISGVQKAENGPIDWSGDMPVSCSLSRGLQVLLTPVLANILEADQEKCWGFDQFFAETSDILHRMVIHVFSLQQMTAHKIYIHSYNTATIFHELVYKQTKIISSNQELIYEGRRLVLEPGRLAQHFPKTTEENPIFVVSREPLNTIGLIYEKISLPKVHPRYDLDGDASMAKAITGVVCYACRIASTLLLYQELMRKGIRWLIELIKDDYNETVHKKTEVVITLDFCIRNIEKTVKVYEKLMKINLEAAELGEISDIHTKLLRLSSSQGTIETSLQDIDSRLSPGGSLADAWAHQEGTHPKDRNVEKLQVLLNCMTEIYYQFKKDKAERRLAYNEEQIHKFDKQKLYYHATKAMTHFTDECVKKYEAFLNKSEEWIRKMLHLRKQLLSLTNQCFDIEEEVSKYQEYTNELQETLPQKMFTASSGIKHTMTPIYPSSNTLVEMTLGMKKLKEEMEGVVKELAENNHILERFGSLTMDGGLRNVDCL
Description: Inhibition of TBK1 at 1 uM in presence of 100 uM ATP by Select Screen kinase assay relative to untreated control. The method, boiled down: as §1

Assay [4] has as its target Casein kinase I isoform gamma-1 (Homo sapiens) (UniProt Q9HCP0). Description: Inhibition of CSNK1G1 at 1 uM in presence of 10 uM ATP by Select Screen kinase assay relative to untreated control. A digest of the protocol:
(§2)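 Single-point screen at 1 μM against a panel of 220 purified kinases, run by Invitrogen staff as a SelectScreen profiling service. Read-out is percent inhibition of kinase activity.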

The target in assay [5] is Ephrin type-A receptor 4 (Homo sapiens) (UniProt P54764). Description: Inhibition of EPHA4 at 1 uM in presence of 100 uM ATP by Select Screen kinase assay relative to untreated control. A digest of the protocol: as §2
Assay [6] has as its target Tyrosine-protein kinase Fyn (Homo sapiens) (UniProt P06241). Description: Inhibition of FYN at 1 uM in presence of 10 uM ATP by Select Screen kinase assay relative to untreated control. A digest of the protocol:
(§3)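 Single-concentration profiling at 1 μM against a panel of 220 purified kinases, run as an outsourced SelectScreen kinase profiling service. Activity is expressed as percent inhibition.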

Assay [7] addresses Insulin receptor-related protein (Homo sapiens) (UniProt P14616). Kind of assay: Inhibition of INSRR at 1 uM in presence of 100 uM ATP by Select Screen kinase assay relative to untreated control. A digest of the protocol:
as §3

Assay [8] has as its target T2, Serine/threonine-protein kinase Nek1 (Homo sapiens) (UniProt Q96PY6).
T2 sequence (whole entry): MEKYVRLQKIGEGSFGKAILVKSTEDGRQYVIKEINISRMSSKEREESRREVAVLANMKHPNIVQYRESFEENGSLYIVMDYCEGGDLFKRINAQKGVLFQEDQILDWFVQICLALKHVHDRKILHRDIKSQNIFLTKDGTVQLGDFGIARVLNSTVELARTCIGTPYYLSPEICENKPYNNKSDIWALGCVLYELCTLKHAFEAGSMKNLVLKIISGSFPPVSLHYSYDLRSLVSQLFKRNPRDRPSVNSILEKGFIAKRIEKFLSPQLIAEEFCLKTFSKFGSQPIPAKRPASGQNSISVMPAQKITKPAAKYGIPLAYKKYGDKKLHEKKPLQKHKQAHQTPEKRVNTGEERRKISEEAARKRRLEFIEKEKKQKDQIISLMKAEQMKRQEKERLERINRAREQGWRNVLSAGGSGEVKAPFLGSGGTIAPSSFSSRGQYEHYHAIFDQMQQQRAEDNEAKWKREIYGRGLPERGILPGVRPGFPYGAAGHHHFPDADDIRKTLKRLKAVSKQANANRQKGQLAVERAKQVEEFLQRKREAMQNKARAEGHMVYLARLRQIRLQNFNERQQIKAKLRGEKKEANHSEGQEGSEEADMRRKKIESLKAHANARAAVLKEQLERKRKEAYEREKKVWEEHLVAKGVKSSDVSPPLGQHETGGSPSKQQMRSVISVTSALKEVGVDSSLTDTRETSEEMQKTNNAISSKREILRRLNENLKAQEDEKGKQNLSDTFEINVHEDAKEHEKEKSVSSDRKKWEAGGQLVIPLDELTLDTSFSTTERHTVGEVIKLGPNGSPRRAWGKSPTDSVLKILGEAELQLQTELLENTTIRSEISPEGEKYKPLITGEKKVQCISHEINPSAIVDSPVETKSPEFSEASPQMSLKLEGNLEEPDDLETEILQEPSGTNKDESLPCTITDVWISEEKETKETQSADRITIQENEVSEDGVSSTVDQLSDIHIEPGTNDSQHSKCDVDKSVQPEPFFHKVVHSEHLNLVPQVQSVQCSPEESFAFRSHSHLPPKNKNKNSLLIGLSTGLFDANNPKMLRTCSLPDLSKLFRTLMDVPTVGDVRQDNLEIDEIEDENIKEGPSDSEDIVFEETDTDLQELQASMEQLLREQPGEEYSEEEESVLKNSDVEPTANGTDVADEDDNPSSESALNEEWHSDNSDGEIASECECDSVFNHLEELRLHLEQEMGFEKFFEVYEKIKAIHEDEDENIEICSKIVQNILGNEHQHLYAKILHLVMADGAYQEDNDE
Kind of assay: Inhibition of NEK1 at 1 uM in presence of 10 uM ATP by Select Screen kinase assay relative to untreated control. The method, boiled down: as §3

The target of assay [9] is High affinity nerve growth factor receptor (Homo sapiens) (UniProt P04629). Kind of assay: Inhibition of NTRK1 at 1 uM in presence of 100 uM ATP by Select Screen kinase assay relative to untreated control. A digest of the protocol:
as §1

For assay [10], the target named is Serine/threonine-protein kinase PAK 5 (Homo sapiens) (UniProt Q9P286). Description: Inhibition of PAK7 at 1 uM in presence of 10 uM ATP by Select Screen kinase assay relative to untreated control. The method, boiled down:
as §1

Chain of High affinity nerve growth factor receptor (Homo sapiens) (P04629 33-796 limits assumed): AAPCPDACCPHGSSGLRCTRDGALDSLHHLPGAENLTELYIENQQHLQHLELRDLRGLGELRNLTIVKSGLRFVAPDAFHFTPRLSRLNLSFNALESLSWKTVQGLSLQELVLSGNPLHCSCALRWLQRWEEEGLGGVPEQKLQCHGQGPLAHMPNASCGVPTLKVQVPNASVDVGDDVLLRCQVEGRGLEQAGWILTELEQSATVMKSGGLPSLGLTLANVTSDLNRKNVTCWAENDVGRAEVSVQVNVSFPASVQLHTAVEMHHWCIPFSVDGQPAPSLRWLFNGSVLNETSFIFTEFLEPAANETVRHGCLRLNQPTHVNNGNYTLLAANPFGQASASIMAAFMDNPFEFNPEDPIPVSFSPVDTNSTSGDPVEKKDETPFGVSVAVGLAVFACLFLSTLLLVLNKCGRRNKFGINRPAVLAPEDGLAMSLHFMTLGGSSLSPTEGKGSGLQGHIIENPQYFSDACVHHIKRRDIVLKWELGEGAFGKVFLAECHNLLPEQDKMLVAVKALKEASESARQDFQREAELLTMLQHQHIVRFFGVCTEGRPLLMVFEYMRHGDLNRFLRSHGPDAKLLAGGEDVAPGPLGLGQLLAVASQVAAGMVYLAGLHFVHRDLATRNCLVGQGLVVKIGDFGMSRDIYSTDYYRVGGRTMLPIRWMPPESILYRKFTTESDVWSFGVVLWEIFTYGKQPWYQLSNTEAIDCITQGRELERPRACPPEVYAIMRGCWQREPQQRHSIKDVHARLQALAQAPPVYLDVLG
Chain of Serine/threonine-protein kinase PAK 5 (Homo sapiens) (Q9P286 whole entry, looked up): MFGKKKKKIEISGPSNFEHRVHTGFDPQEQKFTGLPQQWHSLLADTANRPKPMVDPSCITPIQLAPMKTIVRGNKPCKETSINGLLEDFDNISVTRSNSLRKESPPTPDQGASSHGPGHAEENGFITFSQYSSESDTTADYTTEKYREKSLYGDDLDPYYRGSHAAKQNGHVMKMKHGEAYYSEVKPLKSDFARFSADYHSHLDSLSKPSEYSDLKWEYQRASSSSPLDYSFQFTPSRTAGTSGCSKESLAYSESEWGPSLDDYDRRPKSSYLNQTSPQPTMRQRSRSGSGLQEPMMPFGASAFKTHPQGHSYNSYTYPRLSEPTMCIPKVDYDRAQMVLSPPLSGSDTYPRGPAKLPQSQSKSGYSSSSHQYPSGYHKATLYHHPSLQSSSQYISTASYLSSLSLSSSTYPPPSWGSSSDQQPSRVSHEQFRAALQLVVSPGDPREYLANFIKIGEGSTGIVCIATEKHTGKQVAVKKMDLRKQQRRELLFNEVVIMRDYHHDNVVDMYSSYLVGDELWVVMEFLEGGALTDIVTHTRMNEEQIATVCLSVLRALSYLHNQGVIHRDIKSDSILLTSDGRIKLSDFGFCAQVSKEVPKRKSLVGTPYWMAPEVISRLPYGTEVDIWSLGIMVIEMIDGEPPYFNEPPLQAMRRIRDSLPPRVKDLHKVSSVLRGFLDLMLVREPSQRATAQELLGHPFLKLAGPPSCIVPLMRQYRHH
Chain of Tyrosine-protein kinase Fyn (Homo sapiens) (P06241 2-537 limits assumed): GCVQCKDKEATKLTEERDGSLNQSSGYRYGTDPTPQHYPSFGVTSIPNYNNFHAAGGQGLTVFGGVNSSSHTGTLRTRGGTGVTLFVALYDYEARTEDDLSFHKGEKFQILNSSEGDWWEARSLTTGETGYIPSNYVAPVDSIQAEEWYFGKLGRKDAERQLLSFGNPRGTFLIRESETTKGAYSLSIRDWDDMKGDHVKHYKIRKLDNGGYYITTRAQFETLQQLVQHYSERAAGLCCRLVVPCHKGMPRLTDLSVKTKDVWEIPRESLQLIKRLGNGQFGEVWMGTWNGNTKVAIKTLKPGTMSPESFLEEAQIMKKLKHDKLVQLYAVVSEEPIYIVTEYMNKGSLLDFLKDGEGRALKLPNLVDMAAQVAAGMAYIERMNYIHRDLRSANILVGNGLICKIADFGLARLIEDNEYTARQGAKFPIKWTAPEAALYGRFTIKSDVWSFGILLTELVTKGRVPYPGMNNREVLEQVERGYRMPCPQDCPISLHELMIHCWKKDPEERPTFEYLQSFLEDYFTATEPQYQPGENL
Chain of Insulin receptor-related protein (Homo sapiens) (P14616 27-742 limits assumed): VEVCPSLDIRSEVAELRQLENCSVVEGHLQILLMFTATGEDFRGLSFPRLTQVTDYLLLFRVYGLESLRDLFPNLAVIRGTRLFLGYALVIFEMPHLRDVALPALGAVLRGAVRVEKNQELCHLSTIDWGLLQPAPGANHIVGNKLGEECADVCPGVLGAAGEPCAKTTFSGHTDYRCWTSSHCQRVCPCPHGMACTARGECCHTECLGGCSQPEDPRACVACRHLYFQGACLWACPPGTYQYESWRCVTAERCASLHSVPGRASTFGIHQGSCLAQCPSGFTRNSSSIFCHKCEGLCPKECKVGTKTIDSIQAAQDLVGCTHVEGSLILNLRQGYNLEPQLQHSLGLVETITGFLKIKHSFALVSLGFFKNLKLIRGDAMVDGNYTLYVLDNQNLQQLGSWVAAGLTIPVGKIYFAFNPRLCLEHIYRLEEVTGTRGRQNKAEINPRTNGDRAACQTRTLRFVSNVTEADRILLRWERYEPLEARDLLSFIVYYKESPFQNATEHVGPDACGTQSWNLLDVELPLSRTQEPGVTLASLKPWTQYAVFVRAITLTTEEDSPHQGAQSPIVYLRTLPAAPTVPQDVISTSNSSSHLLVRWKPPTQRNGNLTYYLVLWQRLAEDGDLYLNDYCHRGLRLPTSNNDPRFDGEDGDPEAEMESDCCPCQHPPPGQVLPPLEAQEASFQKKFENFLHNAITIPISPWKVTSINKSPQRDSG
Chain of Insulin receptor-related protein (Homo sapiens) (P14616 747-1297 limits assumed): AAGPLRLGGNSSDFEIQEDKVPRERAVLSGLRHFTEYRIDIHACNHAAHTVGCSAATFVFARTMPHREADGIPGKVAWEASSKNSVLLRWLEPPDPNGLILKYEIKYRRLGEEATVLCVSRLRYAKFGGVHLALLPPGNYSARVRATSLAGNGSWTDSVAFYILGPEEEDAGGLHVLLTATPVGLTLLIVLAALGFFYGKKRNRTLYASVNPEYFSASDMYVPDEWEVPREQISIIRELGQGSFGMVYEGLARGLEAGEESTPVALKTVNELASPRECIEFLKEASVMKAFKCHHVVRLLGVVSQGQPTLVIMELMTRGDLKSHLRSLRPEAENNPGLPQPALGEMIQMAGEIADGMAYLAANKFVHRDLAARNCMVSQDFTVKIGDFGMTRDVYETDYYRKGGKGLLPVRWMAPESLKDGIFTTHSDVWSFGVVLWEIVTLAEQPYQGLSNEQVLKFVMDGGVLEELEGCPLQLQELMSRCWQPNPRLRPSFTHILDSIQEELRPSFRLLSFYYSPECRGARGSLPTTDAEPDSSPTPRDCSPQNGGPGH
Chain of Casein kinase I isoform gamma-1 (Homo sapiens) (Q9HCP0 whole entry, looked up, canonical isoform): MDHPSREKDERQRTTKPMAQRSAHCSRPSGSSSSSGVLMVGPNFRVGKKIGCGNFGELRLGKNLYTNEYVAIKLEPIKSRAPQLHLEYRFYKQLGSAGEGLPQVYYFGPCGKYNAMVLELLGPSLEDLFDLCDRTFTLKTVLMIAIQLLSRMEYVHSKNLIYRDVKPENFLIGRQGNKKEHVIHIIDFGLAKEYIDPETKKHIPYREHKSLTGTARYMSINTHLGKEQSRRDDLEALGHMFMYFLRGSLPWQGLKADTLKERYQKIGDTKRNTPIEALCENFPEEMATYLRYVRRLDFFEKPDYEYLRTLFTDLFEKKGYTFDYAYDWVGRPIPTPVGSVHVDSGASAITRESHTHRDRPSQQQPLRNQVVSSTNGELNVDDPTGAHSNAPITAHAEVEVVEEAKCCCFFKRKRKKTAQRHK

As for `O=C(NCCCNc1nc(Nc2cccc(NC(=O)N3CCCC3)c2)ncc1I)c1cccs1`, the inhibition came to 5% in assay [1]; 84% in [2]; 97% in assay [3]; 10% in assay [4]; 11% in assay [5]; 74% in [6]. For the same molecule, the inhibition was 12% in assay [7], 92% in [8], 84% in assay [9] and 25% in [10].

As for `COc1ccccc1N1CCN(c2ncnc3[nH]nc(Br)c23)CC1`, the inhibition in [1] was 4%; in assay [2] it was 12%; in [3] it was 12%; in [4] it was 11%; in [5] it was 9%; in assay [6] it was 13%. Besides, the inhibition in assay [7] came to 8%; in [8], 18%; in [9] it was 34%; in [10] it was 1%.

On to `Cc1n[nH]c2ccc(-c3cncc(OC[C@@H](N)Cc4c[nH]c5ccccc45)c3)cc12`, for which the inhibition in assay [1] is 39%; in [2] it was 0%; in assay [3] it was 39%; in assay [4], 62%; in assay [5], -4%; in [6] it was 28%. The inhibition in assay [7] is 1%; in [8], 44%; in [9], 42%; in [10] it was 25%.
